Laboratory results taken from PMC9382663 (Nature, 2022).
Where no end group is shown, it is not given here. [ ]: non-standard residue; d: D form. pS = N[C@@H](COP(=O)(O)O)C(=O)O

What was measured:
[1] = test system: mouse splenocytes and lymph node cells; assay: Cytokine ELISA in cell culture supernatant; format: cell-based; conditions: cells of immunized mice re-stimulated with peptide
EBNA1AA386–405 = assay: Mouse plasma IgG ELISA against EBNA1 peptide; format: in vivo, SJL/J mice; conditions: immunized mice, plasma 1:100
[2] = test system: splenocytes and lymph node cells; assay: T cell proliferation by 3H-thymidine incorporation; format: cell-based, mouse; conditions: cells pooled from n=10 immunized mice
[3] = test system: experimental autoimmune encephalomyelitis (EAE); assay: EAE after peptide immunization; format: in vivo, SJL/J mice; conditions: spinal cord histology, day 50; vs. scrambled peptide
GlialCAM ICD = assay: Mouse plasma IgG ELISA against GlialCAM ICD; format: in vivo, SJL/J mice; conditions: immunized mice, plasma 1:100
[4] = test system: plasma antibody reactivity against EBNA1AA386–405; assay: Plasma ELISA with blocking of plasma IgG; format: binding, human; conditions: blocking peptide 10 μg/ml, 2 h RT; nine high-reactivity MS samples
Summary of the method: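 384-well plates are coated overnight at 4°C with recombinant Protein G (2μg/ml) and washed 6x with PBST. Plasma (1:100) is bound overnight at 4°C, washed again, then blocked 2 h at RT with 10μg/ml peptide (scrambled control, EBNA1 AA386–405 or GlialCAM AA370–389 pSer376). Read-out is OD 450 nm normalized to the unblocked sample, with quadruplicate wells.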

[5] = biological target: T1, biotinylated GlialCAM_(AA370–389 pSer376 pSer377) peptide (human) (UniProt Q14CZ8); assay: BLI
T1 sequence (peptide): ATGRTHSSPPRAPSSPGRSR

[6] = biological target: T2, biotinylated GlialCAM_(AA370–389 pSer376) peptide (human) (UniProt Q14CZ8); assay: BLI
T2 sequence (peptide): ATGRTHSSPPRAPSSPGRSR

[7] = biological target: T3, biotinylated EBNA1_(AA386–405) peptide (Epstein-Barr virus, sequence as B95-8); assay: BLI
T3 chain: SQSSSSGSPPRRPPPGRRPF

[8] = biological target: EBNA1 full-length protein AA1–641 (Epstein-Barr virus, strain ; …, UniProt P03211); assay: BLI
Chain of EBNA1 full-length protein AA1–641 (P03211 whole entry, the tested form may be a part): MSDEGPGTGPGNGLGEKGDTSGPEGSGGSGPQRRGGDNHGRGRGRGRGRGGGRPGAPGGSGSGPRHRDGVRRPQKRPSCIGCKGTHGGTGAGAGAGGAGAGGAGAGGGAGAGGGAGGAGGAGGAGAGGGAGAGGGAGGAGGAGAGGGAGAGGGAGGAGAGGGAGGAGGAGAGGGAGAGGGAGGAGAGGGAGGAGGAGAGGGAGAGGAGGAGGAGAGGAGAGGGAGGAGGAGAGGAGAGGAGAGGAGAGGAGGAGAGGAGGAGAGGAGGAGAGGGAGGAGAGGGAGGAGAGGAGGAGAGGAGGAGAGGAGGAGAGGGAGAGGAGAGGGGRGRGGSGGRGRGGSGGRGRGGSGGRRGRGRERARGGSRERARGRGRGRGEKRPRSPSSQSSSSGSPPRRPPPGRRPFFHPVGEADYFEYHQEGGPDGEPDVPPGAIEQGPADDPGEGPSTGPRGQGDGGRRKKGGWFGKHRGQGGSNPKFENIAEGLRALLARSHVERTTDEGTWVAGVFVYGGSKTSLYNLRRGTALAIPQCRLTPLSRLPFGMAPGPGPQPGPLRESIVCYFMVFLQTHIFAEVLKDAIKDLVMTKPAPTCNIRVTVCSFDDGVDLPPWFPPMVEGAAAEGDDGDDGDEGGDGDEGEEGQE

[9] = biological target: T4, biotinylated native GlialCAM_(AA370–389) peptide (Homo sapiens, UniProt Q14CZ8); assay: BLI
T4 chain: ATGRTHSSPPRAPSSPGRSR

[10] = biological target: GlialCAM protein (bio-layer interferometry) (Homo sapiens, UniProt Q14CZ8); assay: BLI
[11] = biological target: actin filament associated protein 1 (AFAP1) on the HuProt microarray (Homo sapiens (Human)., UniProt Q8N556); assay: peptide or protein array
Chain of actin filament associated protein 1 (AFAP1) on the HuProt microarray (Q8N556 whole entry, the tested form may be a part): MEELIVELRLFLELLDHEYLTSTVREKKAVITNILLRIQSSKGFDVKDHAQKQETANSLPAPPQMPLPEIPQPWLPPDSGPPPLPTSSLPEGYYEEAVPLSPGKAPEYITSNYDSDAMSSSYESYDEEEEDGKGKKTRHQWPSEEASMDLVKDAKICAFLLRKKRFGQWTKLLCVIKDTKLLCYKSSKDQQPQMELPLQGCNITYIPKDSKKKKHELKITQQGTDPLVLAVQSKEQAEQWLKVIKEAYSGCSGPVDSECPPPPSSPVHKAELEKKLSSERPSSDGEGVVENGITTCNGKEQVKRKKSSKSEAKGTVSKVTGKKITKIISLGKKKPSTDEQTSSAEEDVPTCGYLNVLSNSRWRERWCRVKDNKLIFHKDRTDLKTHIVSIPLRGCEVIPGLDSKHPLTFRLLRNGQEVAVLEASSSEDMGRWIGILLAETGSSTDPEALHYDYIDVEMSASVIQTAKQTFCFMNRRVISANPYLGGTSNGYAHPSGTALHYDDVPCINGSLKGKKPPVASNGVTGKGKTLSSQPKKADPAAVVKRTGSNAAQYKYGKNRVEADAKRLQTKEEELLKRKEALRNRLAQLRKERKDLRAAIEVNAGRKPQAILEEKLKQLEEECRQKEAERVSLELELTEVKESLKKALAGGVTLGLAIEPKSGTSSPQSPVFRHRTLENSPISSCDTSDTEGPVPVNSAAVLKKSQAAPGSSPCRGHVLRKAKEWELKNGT

[12] = biological target: T5, EBNA1_(AA386–405) 20mer peptide (Epstein-Barr virus); assay: ELISA
T5 chain: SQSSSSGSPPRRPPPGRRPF

[13] = biological target: unmutated ancestor of MS39p2w174 (germline) (human); assay: BLI

Molecule: SQSSSSGSPPRRPPPGRRPF [EBNA1AA386–405]
- IL-17 secretion [1]: suppressed
- secretion of IFN-γ, TNF, IL-12, IL-6 and IL-10 [1]: stimulated the secretion
- plasma IgG response to EBNA1AA386–405 (EBNA1AA386–405): robust antibody responses
- CD4+ T cell response [2]: strong CD4+ T cell response
- CNS immune cell infiltration (H&E) [3]: enhanced CNS immune cell infiltration
- demyelination (Luxol Fast Blue) [3]: enhanced
- plasma IgG response to GlialCAM ICD (GlialCAM ICD): robust antibody responses

Molecule: GlialCAMAA370–389 pSer376: GlialCAM 20mer peptide phosphorylated at Ser376 (ATGRTH[pS]SPPRAPSSPGRSR)
- blocking of anti-EBNA1AA386–405 plasma reactivity [4]: inhibition

B1: mAb MS39p2w174 (antibody, V domains shown)
VH: QVQLVESGGGLVKPGGSLRLSCVSSGFTFSNYWMSWVRQAPGGGLEWVANINQDGSEKYYVDSVKGRFTSSRDNTKNSLFLQLNSLRAEDTGIYYCTRDPPYFDNWGQGTLVTVSS
VL: DVVLTQSPLSLPVILGQPASISCRSSQSLVYSDGRTYLNWFQQRPGQSPRRLIYKISKRDSGVPERFSGSGSGTDFTLEISRVEAEDVGIYYCMQGSHWPVTFGQGTKVEIK
- Kd [5]: 3.73 nM
- Kd [6]: 6.1 nM
- Kd [7]: 2.67 nM
- Kd [8]: 1.99 nM
- Kd [9]: 302 nM
- Kd [10]: 0.19 nM
- binding result [11]: binds
- binding result [12]: binds

B2: GlialCAM protein (bio-layer interferometry) (natural protein)
chain: VNITSPVRLIHGTVGKSALLSVQYSSTSSDRPVVKWQLKRDKPVTVVQSIGTEVIGTLRPDYRDRIRLFENGSLLLSDLQLADEGTYEVEISITDDTFTGEKTINLTVDVPISRPQVLVASTTVLELSEAFTLNCSHENGTKPSYTWLKDGKPLLNDSRMLLSPDQKVLTITRVLMEDDDLYSCMVENPISQGRSLPVKITVYRRSSLYIILSTGGIFLLVTLVTVCACWKPSKRKQKKLEKQNSLEYMDQNDDRLKPEADTLPRSGEQERKNPMALYILKDKDSPETEENPAPEPRSATEPGPPGYSVSPAVPGRSPGLPIRSARRYPRSPARSPATGRTHSSPPRAPSSPGRSRSASRTLRTAGVHIIREQDEAGPVEISA
- Kd [13]: 10.5 nM
